Screening data deposited in PubChem by Broad Institute.
PGC1a Ac signal: raises PGC1a acetylation signal in U2OS cells; activation, % at 15.6 µM; AID 651723; hit rate 0.21% among 350,000; U2OS PGC1a acetylation AlphaScreen, overnight;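 active = every replicate reaching activation of at least 50%, whatever the mean replicate activation; inconclusive = replicates that disagree or another doubt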;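 note: hits raise the AlphaScreen acetylation signal above neutral controls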
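detection = AlphaScreen lysate read | assay system = U2OS cells expressing flag-PGC1a plus GCN5 | input = 7000 cells/well | dosing = one concentration | times = compound overnight at 37 °C, each detection step 1 h RT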
Hep G6PC suppr: hepatocyte G6PC expression change via PGC-1a acetylation activation; AID 743463; shares compounds with PGC1a Ac signal; G6PC suppression (normalized activity, % of positive control; higher = more suppression), % at 26 µM; 240 tested, under 10 active; primary mouse hepatocytes, G6PC mRNA qPCR, forskolin;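 active = dose curves showing G6PC suppression whose half-maximal dose is at most twice the top valid dose; inconclusive = flat curves with moderate negative activity, or unreliable fits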;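 note: G6PC expression relative to GAPDH housekeeping gene as delta delta Ct; 0% = median of neutral control wells and 100% = median of positive control wells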
PCK1 hep suppr: PGC-1a acetylation activators affecting PCK1 expression in hepatocytes | shares compounds with PGC1a Ac signal | primary mouse hepatocytes, PCK1 mRNA qPCR, forskolin-stimulated | PCK1 expression decrease, unspecified at 26 µM | 230 tested, under 10 active;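 active = compounds lowering PCK1 expression whose fitted half-maximal concentration is at most twice the top tested dose; inconclusive = flat fit with moderate opposite-direction effect, or poor fit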;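 note: values are delta delta Ct of PCK1 relative to GAPDH; higher delta delta Ct means lower PCK1 expression so positive values indicate hits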
Hep PGC-1a down: PGC-1a acetylation activator altering hepatocyte PGC-1a expression. shares compounds with PGC1a Ac signal. primary mouse hepatocytes, PGC-1a mRNA qPCR, forskolin; top dose 26 µM. max activity (PGC-1a expression decrease), %. 240 tested, under 10 active. AID 743467;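 active = compound lowering PGC-1a expression with fitted half-maximal concentration at most twice its top tested dose; inconclusive = flat curve with moderate opposite-direction effect, or poor fit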;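 note: 0% = neutral control wells median and 100% = positive control wells median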
Active calls of the source: *; i = inactive; ? = inconclusive; . = not tested or not shown; [ ] = remark or other dose. The list is a sample of the results.

SMILES | PGC1a Ac signal | Hep G6PC suppr | PCK1 hep suppr | Hep PGC-1a down
Cc1nc(N2CCN(S(=O)(=O)c3ccc(F)cc3)CC2)c2c(-c3cccs3)csc2n1 | 83* | 307 | 369 | 176
O=C1C=CCCN1C(=O)/C=C/c1ccccc1Cl | -73 | . | . | .
N#Cc1ccc(C(=O)CSc2nnc(-c3ccc(C(F)(F)F)cn3)s2)cc1 | -47 | . | . | .
N#Cc1c(N)c(C(=O)c2ccccc2)n2ccccc12 | -49 | . | . | .
CSc1nsc(SC)c1NC(=O)Nc1ccccc1C | -103 | -16 | 21 | 56
O=[N+]([O-])c1c(NCCCO)cc(Sc2nc3ccccc3s2)c2nonc12 | -58 | . | . | .
COc1ccc(S(=O)(=O)Nc2ccc3c(c2)C(=O)N([C@@H](C)CO)C[C@@H](C)[C@H](CN(C)S(=O)(=O)c2ccc(Cl)cc2)OCCCC[C@H](C)O3)cc1 | -49 | 161 | 73 | 67
CO[C@@H](C(=O)N(C)C[C@H]1OCc2ccccc2-c2c(n(C)c3ccccc23)C(=O)N([C@H](C)CO)C[C@H]1C)c1ccccc1 | 72* | 8 | 32 | 79
O=C(Cc1ccccc1)Nc1ccc(NC(=O)c2ccco2)nc1 | ? | -6 | -48 | 84
COC(=O)C1=CN(Cc2ccc(OC)c(OC)c2)C=C(C(=O)OC)C1c1cccc(O)c1 | -74 | . | . | .
CCOc1ccc(S(=O)(=O)N(C)C)cc1-c1nc2c(C(C)(C)C)nn(C)c2c(=O)[nH]1 | -48 | . | . | .
C[C@@H]1CN([C@H](C)CO)C(=O)c2cc(N(C)C)ccc2O[C@@H](C)CCCCO[C@H]1CN(C)C(=O)Cc1ccccc1 | 119* | 14[23.5 µM] | 53[23.5 µM] | 103
COc1ccc(S(=O)(=O)NCCC(=O)NCc2ccc(F)cc2)cc1 | -80 | . | . | .
Cn1nc(C(=O)N2CCCCC2)c2c1-c1ccccc1S(=O)(=O)C2 | -48 | . | . | .
CC(=O)c1cccc(N(C(=O)Cn2nnc3ccccc32)C(C(=O)NCc2ccccc2)c2ccccn2)c1 (centres undefined) | ? | -29 | -11 | -33
COc1cccc(CN2CCC(CO)(CC3CCCCO3)CC2)c1 (centres undefined) | -100 | . | . | .
COC(=O)c1[nH]c2ccc(F)cc2c1NS(=O)(=O)c1ccc(OC)cc1OC | -43 | . | . | .
COc1ccc(S(=O)(=O)N(C)C[C@H]2Oc3ccc(NC(=O)CCN4CCOCC4)cc3C(=O)N([C@@H](C)CO)C[C@@H]2C)cc1 | -49 | . | . | .
CNc1ccc2ncc(-c3ccc(OC)c(OC)c3)n2n1 | -58 | . | . | .
CCN1CCN(c2ncc(C(=O)Nc3cc(Cl)ccc3OC)c3ccccc23)CC1 | -93 | 272[8 µM] | ? | 110
CCNC(=O)C1(C)CCCN1Cc1ccccc1Cl (centres undefined) | -49 | . | 22 | 24
O=C(c1cccc(F)c1)N1CCN(C(=O)c2cc(-c3ccc(Cl)cc3Cl)on2)CC1 | -43 | . | . | .
Cc1ccc(C)c(S(=O)(=O)N(C(=O)c2ccncc2)c2ccc(OC(=O)c3ccncc3)cc2)c1 | -44 | . | . | .
COc1ccc(CCNC(=O)c2cc(-c3ccco3)on2)cc1OC | 87* | -12 | -7.1 | ?
Cc1c(CNCCc2ccc(Cl)cc2)c(C(=O)O)c(C)n1-c1ccccc1 | -41 | . | . | .
SMILES | PGC1a Ac signal | Hep G6PC suppr | PCK1 hep suppr | Hep PGC-1a down
CC(=O)Nc1ccc(S(=O)(=O)N2CCN(c3ccccn3)CC2)cc1 | -53 | . | . | .
CCOc1ccc(Nc2oc(-c3ccc(Cl)cc3)nc2C#N)cc1 | 62* | -53[8 µM] | 54 | 20
COc1ccc(C2NC(=S)NC3=C2CCCC3=C2SCCS2)cc1 (centres undefined) | -45 | . | . | .
COc1cc(C)c(CN2CCN(S(=O)(=O)c3ccc(Cl)s3)CC2)cc1OC | 79* | 66 | 91 | ?
Nc1ccc2c(c1)C(=O)C(=O)c1ccccc1-2 | -107 | . | . | .
COc1cc(CN2CCCC(CO)(Cc3cccc(Cl)c3)C2)cc2c1OCO2 (centres undefined) | -44 | -16[8 µM] | 165 | 86
COc1cc(/C=N/NC(=O)c2ccc(O)cc2)ccc1OCC(=O)Nc1cccc([N+](=O)[O-])c1 | -52 | . | . | .
CSc1cccc(N2CC(C(=O)NCCN3C(=O)S/C(=C\c4cccnc4)C3=O)CC2=O)c1 (centres undefined) | -75 | . | . | .
Cc1ccc(-c2ccc3c(c2)O[C@@H](CN(C)C(=O)C2CCCCC2)[C@H](C)CN([C@H](C)CO)S3(=O)=O)cc1 | -42 | . | . | .
Nc1nn(-c2ccccc2)nc1C(=O)OCc1ccccc1 | -72 | . | . | .
O=C(C[C@H]1CC[C@H]2[C@@H](COC[C@@H](O)CN2C(=O)c2cc(Cl)cc(Cl)c2)O1)N1CCc2ccccc2C1 | ? | 26 | 59 | 91
CCOC(=O)c1ccc(NC(=O)N2CCc3ccccc3C2)cc1 | ? | 25[8 µM] | 22 | 117
Cc1ccc2nc(SCC(=O)Nc3ccc(F)cc3)nc(=O)n2c1 | -76 | . | . | .
C[C@@H]1CCCCO[C@@H](CN(C)C)[C@@H](C)CN([C@H](C)CO)C(=O)c2cc(NS(=O)(=O)c3ccc(Cl)cc3)ccc2O1 | -45 | . | . | .
CCCCN(CC)CCCNC(=O)c1cc2c(=O)n(CC)c3ccccc3c2s1 | ? | i | 214 | 172
Cc1sc2ncnc(N3CCC(C(=O)NNC(=O)COc4ccc(Cl)cc4)CC3)c2c1C | -46 | . | . | .
COc1ccc(CCN2C(=O)N(c3ccc(OC)cc3)C(=O)C2CC(=O)Nc2ccccc2)cc1 (centres undefined) | -48 | . | . | .
O=C(CN1CCC(n2nnc3ccccc32)CC1)NCc1cccs1 | 192* | -15 | -22 | 33
CC(=O)N(C)C[C@H]1Oc2cc(-c3ccc(C#N)cc3)ccc2S(=O)(=O)N([C@@H](C)CO)C[C@@H]1C | -42 | . | . | .
COc1ccc(S(=O)(=O)N2CCOCC2)cc1NC(=O)CCNC(=O)c1ccc(Cl)cc1 | 76* | 3 | 49 | ?
CCOC(=O)C1=Nc2ccccc2C1=[N+]=[N-] | -45 | . | . | .
COC(=O)C1CCN(Cc2nnc(-c3ccccc3)o2)CC1 | -47 | . | . | .
COc1ccc(N=C2S/C(=C\c3ccc(N4CCOCC4)o3)C(=O)N2CCc2c[nH]c3ccccc23)cc1 | -62 | . | . | .
O=C(Nc1cccnc1)c1ccc(Oc2ccccc2)cc1 | 78* | -14 | 9.5 | ?
COc1ccc(N(C(=O)c2snc(C(N)=O)c2N)C(C(=O)NC2CCCCC2)c2ccc(C)o2)cc1 (centres undefined) | 62* | -14 | -45 | 37
SMILES | PGC1a Ac signal | Hep G6PC suppr | PCK1 hep suppr | Hep PGC-1a down
c1ccc(C(c2nnnn2Cc2cccs2)N2CCN(C3CCCC3)CC2)cc1 (centres undefined) | -42 | 27 | 34 | 38
O=C(NCc1ccc(Cl)cc1)C1CCC(CNc2c(N3CCCC3)c(=O)c2=O)CC1 (centres undefined) | -43 | 7 | 43 | 44
COc1ccc(S(=O)(=O)N2CCC(C(=O)N3CCC(C(N)=O)CC3)CC2)cc1Cl | -44 | . | . | .
CCOC(=O)N1CCC(N(CCN(C)C)C(=S)Nc2cccc(OC)c2)CC1 | -45 | . | . | .
C[C@H](CO)N1C[C@H](C)[C@@H](CN(C)Cc2cccnc2)Oc2cc(C#CC3CCCCC3)ccc2S1(=O)=O | -49 | . | . | .
CCNC(=S)N1C2CCC1CC(NC(=O)NC1CCCCC1)C2 (centres undefined) | -48 | . | . | .
C=CCNc1nc(Cl)nc(NCc2ccco2)n1 | -42 | . | . | .
CC(C)(C)c1ccc(O)c(O)c1 | -47 | . | . | .
C[C@H]1CN([C@@H](C)CO)C(=O)c2cc(-c3cncnc3)cnc2O[C@@H]1CN(C)C(=O)c1cccc(F)c1 | -51 | . | . | .
CC(C)(CO)CNc1ccn2nccc2n1 | -43 | . | . | .
Cc1sc(NC(=O)c2cccs2)nc1-c1ccccc1 | 80* | . | 3.4 | 22
CCOC(=O)C1=C[C@@H](C(C)C)N(S(=O)(=O)c2ccc(C)cc2)[C@H]1c1ccc(C(F)(F)F)cc1 | 131* | -32 | 22 | 58
